Measurements published in PubChem BioAssay AID623919 (The Scripps Research Institute Molecular Screening Center, 2012).
Activity calls are given as the source filed them.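 Rule for the calls: active = recombination in E. coli crosses cut more than 4-fold against the solvent-only control; inactive = cut of 4-fold or less.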

Test system: E. coli V66 Hfr conjugational recombination, colony counts
Test: RecBCD-driven recombination inhibition in E. coli, late-stage follow-up, counter-screen for AddAB inhibitor project, V66 E. coli, colony formation, powder samples, 100 µM (AID 623919)
Conditions: at 100 µM; active compounds read high
Outline: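 Material: E. coli V66 recipient with Hfr donor / Times: 1 h recipient growth with compound, then 30 min mating / Probe or stimulus: Hfr donor, 1:10 donor-to-recipient / Compound dosing: single 100 µM dose / Medium: LB broth / Signal: differential plating colony counts / Control set: DMSO-only culture / Replicates: duplicates / Read-out basis: fold reduction in recombinant frequency versus DMSO, viability-adjusted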

## CC1CCc2c(sc(NC(=O)c3ccc([N+](=O)[O-])o3)c2N)C1 (stereo not drawn)
  fold reduction of recombination: 2 (inactive)

## CCn1cc(C(=O)O)c(=O)c2cnc(N3CCN(C(=S)Nc4cccc(C(F)(F)F)c4)CC3)nc21
  fold reduction of recombination: 6

## N#Cc1c(NC(=O)c2ccccc2)sc2c1CCC2
  fold reduction of recombination: 1 (inactive)

## Cc1ccc(C(=O)Nc2sc3c(c2C#N)CCC3)o1
  fold reduction of recombination: 2 (inactive)

## N#Cc1c(NC(=O)C2CC=CCC2C(=O)O)sc2c1CCC2 (stereo not drawn)
  fold reduction of recombination: 1 (inactive)

## CCn1cc(C(=O)O)c(=O)c2cnc(N3CCN(C(=S)Nc4ccc5c(c4)OCO5)CC3)nc21
  fold reduction of recombination: 1 (inactive)

## NC(=O)c1ccsc1NC(=O)COC(=O)c1ccc([N+](=O)[O-])o1
  fold reduction of recombination: 1.6 (inactive)

## CCn1cc(C(=O)O)c(=O)c2cnc(N3CCN(C(=S)NC(=O)c4ccccc4Cl)CC3)nc21
  fold reduction of recombination: 2 (inactive)

## CCn1cc(C(=O)O)c(=O)c2cnc(N3CCN(C(=S)Nc4ccccc4)CC3)nc21
  fold reduction of recombination: 1 (inactive)

## CC(=O)Nc1ccc2nc(NC(=O)c3ccc([N+](=O)[O-])o3)sc2c1
  fold reduction of recombination: 2 (inactive)

## CCn1cc(C(=O)O)c(=O)c2cnc(N3CCN(C(=S)Nc4ccccc4C)CC3)nc21
  fold reduction of recombination: 1 (inactive)

## CCn1cc(C(=O)O)c(=O)c2cnc(N3CCN(C(=S)Nc4ccccc4OC)CC3)nc21
  fold reduction of recombination: 1.5 (inactive)

## N#Cc1c(NC(=O)c2cnccn2)sc2c1CCCC2
  fold reduction of recombination: 1 (inactive)

## Nc1c(NC(=O)c2ccc([N+](=O)[O-])o2)sc2c1CCCC2
  fold reduction of recombination: 1 (inactive)

## O=C(Nc1ncccn1)c1ccc([N+](=O)[O-])o1
  fold reduction of recombination: 20

## CCn1cc(C(=O)O)c(=O)c2cnc(N3CCN(C(=S)NC)CC3)nc21
  fold reduction of recombination: 1 (inactive)

## O=C(Nc1cccc(NC(=O)c2ccccc2Cl)c1)c1ccc([N+](=O)[O-])o1
  fold reduction of recombination: 2 (inactive)

## O=C(NCc1cccnc1)c1ccc([N+](=O)[O-])o1
  fold reduction of recombination: 18.5

## CCn1cc(C(=O)O)c(=O)c2cnc(N3CCN(C(=S)NC(=O)c4ccco4)CC3)nc21
  fold reduction of recombination: 1 (inactive)

## N#Cc1c(NC(=O)c2ccccc2C(=O)O)sc2c1CCCC2
  fold reduction of recombination: 1 (inactive)

## CCn1cc(C(=O)O)c(=O)c2cnc(N3CCN(C(=S)NC(=O)c4cccc(C)c4)CC3)nc21
  fold reduction of recombination: 1 (inactive)

## CCn1cc(C(=O)O)c(=O)c2cnc(N3CCN(C(=S)NC4CC5CCC4C5)CC3)nc21 (stereo not drawn)
  fold reduction of recombination: 1 (inactive)

## N#Cc1c(NC(=O)c2ccc([N+](=O)[O-])o2)sc2c1CCCC2
  fold reduction of recombination: 1 (inactive)

## N#Cc1c(NC(=O)c2ccc([N+](=O)[O-])o2)sc2c1CCC2
  fold reduction of recombination: 3 (inactive)

## CCn1cc(C(=O)O)c(=O)c2cnc(N3CCN(C(=S)Nc4ccc5c(c4)OCCO5)CC3)nc21
  fold reduction of recombination: 1 (inactive)

## Cc1ccc(C(=O)Nc2sc3c(c2C#N)CCCCC3)o1
  fold reduction of recombination: 3 (inactive)

## CCn1cc(C(=O)O)c(=O)c2cc(F)c(N3CCN(C(=S)Nc4cccc(C(F)(F)F)c4)CC3)cc21
  fold reduction of recombination: 350

## O=C(OCC(=O)c1cccs1)c1ccc([N+](=O)[O-])o1
  fold reduction of recombination: 2.1 (inactive)

## CCn1cc(C(=O)O)c(=O)c2cnc(N3CCN(C(=S)NC(=O)c4cccnc4)CC3)nc21
  fold reduction of recombination: 1 (inactive)

## CCn1cc(C(=O)O)c(=O)c2cnc(N3CCNCC3)nc21
  fold reduction of recombination: 50

## CCn1cc(C(=O)O)c(=O)c2cnc(N3CCN(C(=S)Nc4ccc(Cl)cc4)CC3)nc21
  fold reduction of recombination: 1 (inactive)

## O=C(Nc1ccc(N2CCOCC2)cc1)c1ccc([N+](=O)[O-])o1
  fold reduction of recombination: 2 (inactive)

## CCn1cc(C(=O)O)c(=O)c2cnc(N3CCN(C(=S)NC(C)c4ccccc4)CC3)nc21 (stereo not drawn)
  fold reduction of recombination: 1.5 (inactive)

## CCn1cc(C(=O)O)c(=O)c2cnc(N3CCN(C(=S)Nc4ccc(F)cc4)CC3)nc21
  fold reduction of recombination: 1 (inactive)

## N#Cc1c(NC(=O)c2ccco2)sc2c1CCC2
  fold reduction of recombination: 1 (inactive)

## CC1(C)Cc2c(sc(NC(=O)c3ccco3)c2C#N)CO1
  fold reduction of recombination: 2 (inactive)

## C=CCNC(=S)N1CCN(c2ncc3c(=O)c(C(=O)O)cn(CC)c3n2)CC1
  fold reduction of recombination: 1.5 (inactive)

## N#Cc1c(NC(=O)c2cccc(F)c2)sc2c1CCCC2
  fold reduction of recombination: 1 (inactive)

## Cc1ccc2nc(/C(C#N)=C\c3ccc([N+](=O)[O-])o3)[nH]c2c1
  fold reduction of recombination: 3 (inactive)

## CCn1cc(C(=O)O)c(=O)c2cnc(N3CCN(C(=S)Nc4ccccc4F)CC3)nc21
  fold reduction of recombination: 2 (inactive)

## Cc1sc(NC(=O)c2ccc(Br)o2)c(C#N)c1C
  fold reduction of recombination: 1.5 (inactive)

## Cc1cccnc1NC(=O)c1ccc([N+](=O)[O-])o1
  fold reduction of recombination: 3 (inactive)

## CCn1cc(C(=O)O)c(=O)c2cnc(N3CCN(C(=S)NCc4ccccc4)CC3)nc21
  fold reduction of recombination: 1 (inactive)

## C=CCn1c(Sc2ncc([N+](=O)[O-])s2)n[nH]c1=O
  fold reduction of recombination: 900

## CCn1cc(C(=O)O)c(=O)c2cnc(N3CCN(C(=S)Nc4ccccc4Cl)CC3)nc21
  fold reduction of recombination: 1 (inactive)

## CCn1cc(C(=O)O)c(=O)c2cnc(N3CCN(C(=O)Nc4ccccc4)CC3)nc21
  fold reduction of recombination: 1 (inactive)

## N#Cc1c(NC(=O)c2ccc(-c3ccccc3[N+](=O)[O-])o2)sc2c1CCCC2
  fold reduction of recombination: 1 (inactive)

## CC1CCc2c(sc(NC(=O)c3ccc([N+](=O)[O-])o3)c2C#N)C1 (stereo not drawn)
  fold reduction of recombination: 2 (inactive)
